Source: ChEMBL document CHEMBL2380270, “Radiosynthesis and first evaluation in mice of [(18)F]NS14490 for molecular imaging of α7 nicotinic acetylcholine receptors” (Bioorg Med Chem, 2013)

Columns and labels:
[1] = target: T1, Neuronal acetylcholine receptor subunit alpha-7 (Homo sapiens, UniProt P36544); assay: Binding affinity to alpha7 nAChR (unknown origin)
Summary of the method: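 Radioligand competition on homogenates of SH-SY5Y cells transfected with human α7 nAChR. [³H]methyllycaconitine at about 0.3 nM working concentration, test ligand in serial dilution 10 pM–10 µM. Buffer 50 mM Tris–HCl pH 7.4 with 120 mM NaCl, 5 mM KCl, 2.5 mM MgCl₂, 1 mM CaCl₂. Nonspecific binding defined with 300 µM (−)-nicotine tartrate. Incubated 240 min at room temperature, then filtered on PEI-soaked GF/B and counted by scintillation. Run in triplicate; IC50 by non-linear regression, Ki by Cheng–Prusoff.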

Brain [2] = assay: Biodistribution in CD1 mouse brain measured at 60 mins by autoradiographic analysis; assay type: ADME, organism-based; details: in vivo, 1 h
Mus musculus [3] = assay: Biodistribution in CD1 mouse large intestine at 200 to 300 kBq, iv measured at 60 mins by gamma counting analysis in presence of NS6740; assay type: ADME, organism-based; details: in vivo, 1 h
Summary of the method: (§1)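 Blocking study in female CD-1 mice, n = 7 per blocker, with a matching control group. SSR180711 or NS6740 given at 10 mg kg⁻¹ ip in 0.9% saline 10 min before iv radiotracer (200–300 kBq). Organs taken at 60 min p.i., weighed and gamma-counted; uptake as % ID per g wet weight. Compared with control by two-tailed independent Student's t test.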

Heart = assay: Biodistribution in CD1 mouse heart at 200 to 300 kBq, iv measured at 60 mins by gamma counting analysis in presence of NS6740; assay type: ADME, organism-based; details: in vivo, 1 h; summary of the method: as §1
Urinary bladder = assay: Biodistribution in CD1 mouse bladder at 200 to 300 kBq, iv measured at 60 mins by gamma counting analysis in presence of NS6740; assay type: ADME, organism-based; details: in vivo, 1 h; summary of the method: as §1
Stomach = assay: Biodistribution in CD1 mouse stomach at 200 to 300 kBq, iv measured at 60 mins by gamma counting analysis in presence of NS6740; assay type: ADME, organism-based; details: in vivo, 1 h
Summary of the method: (§2)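 Blocking design in female CD-1 mice, n = 7 per group. The blocker was given at 10 mg kg^-1 i.p. in 0.9% saline 10 min before i.v. 200–300 kBq [18F]radiotracer. Mice were killed at 60 min p.i. and organs weighed and gamma-counted as % ID per g wet weight. Blocked groups were compared with controls by two-tailed independent Student's t test.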

Zone of skin = assay: Biodistribution in CD1 mouse skin at 200 to 300 kBq, iv measured at 60 mins by gamma counting analysis in presence of NS6740; assay type: ADME, organism-based; details: in vivo, 1 h; summary of the method: as §2
Mus musculus [4] = assay: Biodistribution in CD1 mouse adrenal at 200 to 300 kBq, iv measured at 60 mins by gamma counting analysis in presence of NS6740; assay type: ADME, organism-based, Adrenal gland; details: in vivo, 1 h; summary of the method: as §1
[5] = target: Neuronal acetylcholine receptor subunit alpha-7 (Rattus norvegicus, UniProt Q05941); assay: Displacement of [3H]A-585539 from rat brain alpha7 nAChR by scintillation counting analysis
Neuronal acetylcholine receptor subunit alpha-7 (Rattus norvegicus, UniProt Q05941), sequence (Q05941 whole entry): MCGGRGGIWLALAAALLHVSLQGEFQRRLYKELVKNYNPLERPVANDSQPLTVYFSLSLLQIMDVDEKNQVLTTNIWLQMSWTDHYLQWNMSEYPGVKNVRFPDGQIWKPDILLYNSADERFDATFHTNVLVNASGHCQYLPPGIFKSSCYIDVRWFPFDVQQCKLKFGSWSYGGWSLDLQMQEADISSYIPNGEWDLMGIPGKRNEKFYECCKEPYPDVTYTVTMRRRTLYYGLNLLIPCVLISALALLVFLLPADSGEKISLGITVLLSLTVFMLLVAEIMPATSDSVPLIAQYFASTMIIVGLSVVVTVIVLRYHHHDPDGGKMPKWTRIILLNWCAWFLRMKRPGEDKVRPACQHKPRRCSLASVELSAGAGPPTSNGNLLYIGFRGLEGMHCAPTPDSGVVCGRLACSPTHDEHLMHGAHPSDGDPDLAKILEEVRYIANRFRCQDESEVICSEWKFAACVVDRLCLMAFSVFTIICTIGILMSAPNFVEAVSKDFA

Liver = assay: Biodistribution in CD1 mouse liver at 200 to 300 kBq, iv measured at 60 mins by gamma counting analysis in presence of NS6740; assay type: ADME, organism-based; details: in vivo, 1 h; summary of the method: as §2
Femur = assay: Biodistribution in CD1 mouse femur at 200 to 300 kBq, iv measured at 60 mins by gamma counting analysis in presence of NS6740; assay type: ADME, organism-based; details: in vivo, 1 h; summary of the method: as §1
Brain [6] = assay: Biodistribution in CD1 mouse brain at 200 to 300 kBq, iv measured at 60 mins by gamma counting analysis in presence of NS6740; assay type: ADME, organism-based; details: in vivo, 1 h; summary of the method: as §1
Lung = assay: Biodistribution in CD1 mouse lung at 200 to 300 kBq, iv measured at 60 mins by gamma counting analysis in presence of NS6740; assay type: ADME, organism-based; details: in vivo, 1 h; summary of the method: as §2
Muscle tissue = assay: Biodistribution in CD1 mouse muscle at 200 to 300 kBq, iv measured at 60 mins by gamma counting analysis in presence of NS6740; assay type: ADME, organism-based; details: in vivo, 1 h; summary of the method: as §2
Pancreas = assay: Biodistribution in CD1 mouse pancreas at 200 to 300 kBq, iv measured at 60 mins by gamma counting analysis in presence of NS6740; assay type: ADME, organism-based; details: in vivo, 1 h; summary of the method: as §2
Kidney = assay: Biodistribution in CD1 mouse kidney at 200 to 300 kBq, iv measured at 60 mins by gamma counting analysis in presence of NS6740; assay type: ADME, organism-based; details: in vivo, 1 h; summary of the method: as §1
Mus musculus [7] = assay: Biodistribution in CD1 mouse small intestine at 200 to 300 kBq, iv measured at 60 mins by gamma counting analysis in presence of NS6740; assay type: ADME, organism-based; details: in vivo, 1 h; summary of the method: as §2
Spleen = assay: Biodistribution in CD1 mouse spleen at 200 to 300 kBq, iv measured at 60 mins by gamma counting analysis in presence of NS6740; assay type: ADME, organism-based; details: in vivo, 1 h; summary of the method: as §2
[8] = Biodistribution in CD1 mouse urine at 200 to 300 kBq, iv measured at 60 mins by gamma counting analysis in presence of NS6740; assay type: ADME, organism-based; details: in vivo, 1 h
Summary of the method: (§3)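 Female CD-1 mice given 200–300 kBq tracer intravenously. Animals anaesthetised for blood and urine sampling, then killed by cervical dislocation at 5, 15, 30 or 60 min (n = 3 per time; n = 7 at 60 min). Organs removed and weighed, activity gamma-counted, expressed as % injected dose per g wet weight. Blocking arm: 10 mg/kg i.p. in 0.9% saline, 10 min before tracer; two-tailed unpaired t test versus control.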

Blood = assay: Biodistribution in CD1 mouse blood at 200 to 300 kBq, iv measured at 60 mins by gamma counting analysis in presence of NS6740; assay type: ADME, organism-based; details: in vivo, 1 h; summary of the method: as §1
Mus musculus [9] = assay: Biodistribution in CD1 mouse thymus at 200 to 300 kBq, iv measured at 60 mins by gamma counting analysis in presence of NS6740; assay type: ADME, organism-based; details: in vivo, 1 h; summary of the method: as §3
[10] = Cyclohexane-PBS distribution coefficient, log D of the compound at pH 7.2 after 30 mins by shake-flask method; assay type: physicochemical; details: pH 7.2, 0.5 h
[11] = Ratio of drug level in brain to plasma in CD1 mouse at 200 to 300 kBq, iv measured at 60 mins; assay type: ADME, organism-based; details: read-out: BPR
Summary of the method: (§4)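 Female CD-1 mice injected intravenously with 200–300 kBq tracer. Animals killed at 5, 15, 30 and 60 min (n = 3; n = 7 at 60 min). Brain and plasma activity gamma-counted as % ID/g wet weight, and the brain-to-plasma ratio taken from these values.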

[12] = Stability of the compound in Tris-HCl buffer assessed as compound remaining at pH 6.7 measured up to 2 hrs by radio-TLC analysis; assay type: physicochemical; details: read-out: Stability
Summary of the method: (§5)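 Tracer formulated in isotonic saline, then diluted 1:20 into 50 mM Tris–HCl (pH 6.7) or PBS (pH 7.2). Stirred at 40 °C for up to 2 h, sampled at 5, 10, 30, 60, 90 and 120 min, and analysed by radio-TLC for intact tracer.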

[13] = Ratio of drug level in brain to plasma in CD1 mouse at 200 to 300 kBq, iv measured at 30 mins; assay type: ADME, organism-based; details: read-out: BPR; summary of the method: as §4
[14] = Stability of the compound in Tris-HCl buffer assessed as compound remaining at pH 6.7 measured at 5 mins by radio-TLC analysis; assay type: physicochemical; details: read-out: Stability; summary of the method: as §5
[15] = Ratio of drug level in brain to plasma in CD1 mouse at 200 to 300 kBq, iv measured at 5 mins; assay type: ADME, organism-based; details: read-out: BPR; summary of the method: as §4
[16] = Ratio of drug level in brain to plasma in CD1 mouse at 200 to 300 kBq, iv measured at 15 mins; assay type: ADME, organism-based; details: read-out: BPR; summary of the method: as §4
[17] = n-Octanol-PBS distribution coefficient, log D of the compound at pH 7.2 after 30 mins by shake-flask method; assay type: physicochemical
[18] = Stability of the compound in PBS buffer assessed as compound remaining at pH 7.2 measured at 5 mins by radio-TLC analysis; assay type: physicochemical; details: read-out: Stability; summary of the method: as §5
[19] = Stability of the compound in PBS buffer assessed as compound remaining at pH 7.2 measured up to 2 hrs by radio-TLC analysis; assay type: physicochemical; details: read-out: Stability; summary of the method: as §5
Homo sapiens [20] = species on record: Homo sapiens; assay: Selectivity ratio of Ki for human alpha3beta4 nAChR to Ki for human alpha7 nAChR
[21] = target: T1, Neuronal acetylcholine receptor subunit alpha-7; assay: Displacement of [3H]-methyllycaconitine from human alpha7 nAChR transfected in human SH-SY5Y cells after 240 mins by liquid scintillation counting analysis; assay type: cell-based
Summary of the method: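 Homogenates of SH-SY5Y cells transfected with human α7 nAChR, with about 0.3 nM [3H]methyllycaconitine and compound 10 pM–10 µM in Tris–HCl pH 7.4 saline buffer. Incubated 240 min at room temperature; nonspecific binding defined with 300 µM (−)-nicotine tartrate. Filtered onto PEI-soaked GF/B, washed with ice-cold Tris, scintillation counted, triplicates; Ki via Cheng–Prusoff.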

[22] = target: Neuronal acetylcholine receptor; alpha3/beta4 (Homo sapiens, UniProt P30926+P32297); assay: Displacement of (+/-)[3H]-epibatidine from human alpha3beta4 nAChR transfected in HEK293 cells after 90 mins by liquid scintillation counting analysis; assay type: cell-based
Neuronal acetylcholine receptor; alpha3/beta4, sequence (P30926 whole entry): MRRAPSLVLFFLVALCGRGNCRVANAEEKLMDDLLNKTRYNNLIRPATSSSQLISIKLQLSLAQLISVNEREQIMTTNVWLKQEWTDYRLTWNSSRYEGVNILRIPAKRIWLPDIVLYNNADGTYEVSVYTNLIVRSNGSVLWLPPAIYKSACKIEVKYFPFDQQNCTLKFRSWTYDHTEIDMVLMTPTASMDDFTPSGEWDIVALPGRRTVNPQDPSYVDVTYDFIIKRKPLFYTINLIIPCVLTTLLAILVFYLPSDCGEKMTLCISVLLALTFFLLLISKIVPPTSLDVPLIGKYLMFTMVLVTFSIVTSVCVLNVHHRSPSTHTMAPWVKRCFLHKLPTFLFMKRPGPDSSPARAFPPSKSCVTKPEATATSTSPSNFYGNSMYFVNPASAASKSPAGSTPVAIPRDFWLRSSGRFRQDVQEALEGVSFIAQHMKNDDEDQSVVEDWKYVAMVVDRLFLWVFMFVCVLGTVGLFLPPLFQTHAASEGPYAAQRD
Neuronal acetylcholine receptor; alpha3/beta4, sequence (P32297 whole entry): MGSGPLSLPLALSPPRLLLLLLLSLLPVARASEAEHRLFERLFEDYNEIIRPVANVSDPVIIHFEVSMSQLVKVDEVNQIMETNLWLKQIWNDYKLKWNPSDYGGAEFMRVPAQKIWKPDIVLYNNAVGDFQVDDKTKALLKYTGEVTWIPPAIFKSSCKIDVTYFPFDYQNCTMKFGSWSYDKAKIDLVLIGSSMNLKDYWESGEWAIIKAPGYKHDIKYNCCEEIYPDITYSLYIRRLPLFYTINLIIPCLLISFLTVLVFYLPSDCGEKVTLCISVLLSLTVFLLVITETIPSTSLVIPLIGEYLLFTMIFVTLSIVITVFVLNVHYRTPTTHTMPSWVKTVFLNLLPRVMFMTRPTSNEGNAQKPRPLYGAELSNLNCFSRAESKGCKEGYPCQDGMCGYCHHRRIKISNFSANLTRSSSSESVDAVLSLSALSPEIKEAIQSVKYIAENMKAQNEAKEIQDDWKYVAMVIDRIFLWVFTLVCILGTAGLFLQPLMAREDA
Summary of the method: (§6)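 Homogenates of HEK293 cells transfected with human α4β2 or α3β4 nAChR, with about 0.5 nM (±)-[3H]epibatidine and compound 10 pM–10 µM. Buffer: 50 mM Tris–HCl pH 7.4 with NaCl, KCl, MgCl2 and CaCl2. Incubated 90 min at room temperature; nonspecific binding defined with 300 µM (−)-nicotine tartrate. Filtered onto PEI-soaked GF/B, scintillation counted, triplicates; IC50 by nonlinear regression, Ki by Cheng–Prusoff.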

Homo sapiens [23] = species on record: Homo sapiens; assay: Selectivity ratio of Ki for human alpha4beta2 nAChR to Ki for human alpha7 nAChR
[24] = target: Neuronal acetylcholine receptor; alpha4/beta2 (Homo sapiens, UniProt P17787+P43681); assay: Displacement of (+/-)[3H]-epibatidine from human alpha4beta2 nAChR transfected in HEK293 cells after 90 mins by liquid scintillation counting analysis; assay type: cell-based; summary of the method: as §6
Neuronal acetylcholine receptor; alpha4/beta2, sequence (P17787 whole entry): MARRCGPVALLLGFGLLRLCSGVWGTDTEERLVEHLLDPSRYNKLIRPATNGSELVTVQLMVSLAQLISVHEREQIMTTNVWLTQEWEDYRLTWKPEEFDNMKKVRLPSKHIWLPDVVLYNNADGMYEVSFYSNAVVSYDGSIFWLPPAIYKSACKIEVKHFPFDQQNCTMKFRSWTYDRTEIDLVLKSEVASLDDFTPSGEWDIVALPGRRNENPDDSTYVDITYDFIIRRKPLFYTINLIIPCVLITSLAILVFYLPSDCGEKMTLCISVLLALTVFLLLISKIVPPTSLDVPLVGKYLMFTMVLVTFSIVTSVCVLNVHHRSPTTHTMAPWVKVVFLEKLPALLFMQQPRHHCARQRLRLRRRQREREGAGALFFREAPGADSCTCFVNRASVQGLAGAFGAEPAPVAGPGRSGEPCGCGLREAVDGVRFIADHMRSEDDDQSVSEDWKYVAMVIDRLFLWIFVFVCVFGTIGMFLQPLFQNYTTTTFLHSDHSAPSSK
Neuronal acetylcholine receptor; alpha4/beta2, sequence (P43681 whole entry): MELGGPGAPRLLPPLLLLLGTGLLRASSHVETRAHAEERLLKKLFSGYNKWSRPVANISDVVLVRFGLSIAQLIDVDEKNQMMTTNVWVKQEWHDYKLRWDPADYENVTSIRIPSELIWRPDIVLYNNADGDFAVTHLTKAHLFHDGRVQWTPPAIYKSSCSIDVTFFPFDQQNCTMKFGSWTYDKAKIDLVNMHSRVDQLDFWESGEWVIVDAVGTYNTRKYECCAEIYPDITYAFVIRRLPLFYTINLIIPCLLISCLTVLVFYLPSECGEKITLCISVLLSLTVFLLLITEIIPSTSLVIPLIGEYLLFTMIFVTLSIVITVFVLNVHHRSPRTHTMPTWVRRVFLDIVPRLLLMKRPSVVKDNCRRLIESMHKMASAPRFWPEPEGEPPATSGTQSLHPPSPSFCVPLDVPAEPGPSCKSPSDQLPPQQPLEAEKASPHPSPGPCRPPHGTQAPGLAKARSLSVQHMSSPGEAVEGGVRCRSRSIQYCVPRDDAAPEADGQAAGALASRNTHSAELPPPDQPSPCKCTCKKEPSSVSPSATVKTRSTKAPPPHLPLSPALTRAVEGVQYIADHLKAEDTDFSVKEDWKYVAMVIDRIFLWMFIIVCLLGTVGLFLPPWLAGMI

T1 sequence (P36544 whole entry): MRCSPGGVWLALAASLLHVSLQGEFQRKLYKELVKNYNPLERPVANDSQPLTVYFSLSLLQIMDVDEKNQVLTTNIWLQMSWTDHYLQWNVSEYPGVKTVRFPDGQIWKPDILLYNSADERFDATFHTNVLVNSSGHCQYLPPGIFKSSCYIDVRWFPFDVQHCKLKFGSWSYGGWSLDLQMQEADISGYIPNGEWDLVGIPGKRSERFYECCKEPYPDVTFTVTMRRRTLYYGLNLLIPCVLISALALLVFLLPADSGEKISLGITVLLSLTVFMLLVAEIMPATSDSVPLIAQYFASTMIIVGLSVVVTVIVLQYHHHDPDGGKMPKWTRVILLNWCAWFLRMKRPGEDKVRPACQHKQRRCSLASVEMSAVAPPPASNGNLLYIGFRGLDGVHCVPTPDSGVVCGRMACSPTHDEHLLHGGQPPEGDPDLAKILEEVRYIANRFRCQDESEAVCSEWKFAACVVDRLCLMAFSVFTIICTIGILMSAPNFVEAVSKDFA

Fc1ccc(-c2nnc(N3CCN4CCC3CC4)o2)cc1
Ki [1]: 11.6 nM

[18F]c1ccc(-c2nnc(N3CCN4CCC3CC4)o2)cc1
Drug uptake (Brain [2]): 1.73 % ID/g

O=C(c1ccc(-c2cccc(C(F)(F)F)c2)o1)N1CCN2CCC1CC2
Drug uptake (Mus musculus [3]): 5.11 % ID/g | Drug uptake (Heart): 1.77 % ID/g | Drug uptake (Urinary bladder): 1.45 % ID/g | Drug uptake (Stomach): 9.71 % ID/g | Drug uptake (Zone of skin): 1.7 % ID/g | Drug uptake (Mus musculus [4]): 2.51 % ID/g | Ki [5]: 1.1 nM | Drug uptake (Liver): 6.67 % ID/g | Drug uptake (Femur): 1.49 % ID/g | Drug uptake (Brain [6]): 0.14 % ID/g | Drug uptake (Lung): 4.56 % ID/g | Drug uptake (Muscle tissue): 1.05 % ID/g | Drug uptake (Pancreas): 3.04 % ID/g | Drug uptake (Kidney): 11.7 % ID/g | Drug uptake (Mus musculus [7]): 15.3 % ID/g | Drug uptake (Spleen): 6.57 % ID/g | Drug uptake [8]: 218 % ID/g | Drug uptake (Blood): 0.75 % ID/g | Drug uptake (Mus musculus [9]): 2.25 % ID/g

[18F]CCn1ccc2ccc(-c3nnc(N4CCN5CCC4CC5)o3)cc21
logD [10]: -2.05 | Kp at 1 h [11]: 0.26 | remaining at 2 h [12]: ≥ 97% | Kp at 0.5 h [13]: 0.19 | remaining at 5 min [14]: 98% | Kp at 5 min [15]: 0.11 | Kp at 0.25 h [16]: 0.18 | logD at 0.5 h [17]: 1.11 | remaining at 5 min [18]: 98% | remaining at 2 h [19]: ≥ 97%

FCCn1ccc2ccc(-c3nnc(N4CCN5CCC4CC5)o3)cc21
Ratio Ki (Homo sapiens [20]): 40.8 | Ki [21]: 2.5 nM | Ki [22]: 102 nM | Ratio Ki (Homo sapiens [23]): > 400 | Ki [24]: > 1000 nM
